Assay results from PubChem BioAssay.
Inconclusive results are not listed.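 Rule for the calls, unless noted: active = viability increase at or above a cutoff of the median across tested compounds plus 3 SD (cut at about 8.5% in these data, passing the limit was not always enough); inconclusive = some gains above the cutoff, reason not given; inactive = the rest.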

What was measured:
[1] = S. cerevisiae growth inhibition in permissive medium (OD615), pilot counter-assay for S. cerevisiae lifespan shortening project, permissive growth control (AID 705;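 active = growth inhibition above 25% in both replicates, a cutoff set 3 SD above the mean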); conditions: OD615, 24 h, at 10 µM, stronger effect = higher value
How it was run: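 System – S. cerevisiae with engineered DeaD lifespan system · Buffer or medium – SC raffinose/galactose permissive medium · Schedule – cells pre-grown 4 h, then 24 h compound exposure, 30 °C humidified · Technique – culture turbidity as optical density at 615 nm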

[2] = S. cerevisiae growth inhibition in restrictive medium, OD615, pilot screen, restrictive growth control, yeast lifespan reduction project (AID 706;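 active = growth inhibition above a set limit, 3 SD over mean compound inhibition, in both replicates, cut at about 43% in these data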;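 note: modified DeaD lifespan yeast strain shifted to restrictive glucose medium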); conditions: OD615, 48 h, at 10 µM, stronger effect = higher value
How it was run: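 Material: engineered S. cerevisiae DeaD strain / Medium: glucose-based CSMM-D restrictive medium / Compound: single dose of 10 µM compound final, 0.25% DMSO / Timing: 4 h pre-incubation, 48 h exposure at 30 °C / Technique: OD615 absorbance reading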

[3] = doxorubicin toxicity protection in MRP-1 cells – H69AR cells, CellTiter-Glo, duplicate, MRP-1 activator project, pilot screen (AID 807); conditions: H69AR viability with doxorubicin, CellTiter-Glo luminescence; at 10 µM; stronger effect = higher value;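 note: compound pretreatment 18-22 h then 72 h combined with doxorubicin; 0% = doxorubicin alone and 100% = vehicle without doxorubicin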
[4] = viability of HCT116 without oncogenic beta-catenin – human colon tumor cells, pilot screen (AID 823;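 active = cell viability at or below a set limit in both duplicate runs, the limit being the all-compound median minus 4 SD, cut at about 23% in these data, passing the limit was not always enough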;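 note: 0% = wells killed by 20 µM Hyamine and 100% = untreated DMSO cell wells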); conditions: HCT116 beta-catenin knockout viability, CellTiter-Glo, 60 h; at 10 µM; stronger effect = lower value
[5] = viability of PTEN-null HCT116 cells – cell-based, HCT116 clonal line, CellTiter-Glo, pilot screen (AID 824;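 active = viability at or below 27.92% in each of two runs, the all-compound median minus 4 SD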;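 note: 0% = 20 µM Hyamine control and 100% = vehicle cell control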); conditions: HCT116 PTEN-deleted viability, 60 h, at 10 µM, stronger effect = lower value
[6] = RAM pathway blockade in budding yeast – dse1pr::URA3 reporter, 5-FOA selection, pilot screen (AID 869;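 active = inhibition over a set limit, the all-compound mean plus 3 SD, in both replicate runs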;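 note: 0% = DMSO wells with no growth and 100% = 10 µM 1-NA-PP1 with full growth; RAM network block rescues cells from 5-FOA so hits raise OD615 growth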); conditions: S. cerevisiae dse1pr::URA3 5-FOA growth, OD615, 2 d; at 10 µM; stronger effect = higher value; strain carries analog-sensitive mutant Cbk1 kinase
[7] = RAM signaling pathway blockade in yeast – S. cerevisiae, Pdr1DBD-CYC8 efflux-inhibited sensitized strain, primary screen (AID 1298;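 active = RAM network inhibition above 8.4% in each of two replicates, 3 SD over the compound average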;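 note: 0% = DMSO untreated cells without growth and 100% = 10 µM 1-NA-PP1 full growth; higher means more yeast growth rescued from 5-FOA killing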); conditions: S. cerevisiae cbk1-as DSE1-URA3 strain, 5-FOA growth OD615, 2 d; at 50 µM; stronger effect = higher value

CC(=O)CCc1c(C)[nH]c2ccc(NC(C)=O)cc2c1=O
inactive: growth inhibition [1] 5.26% | growth inhibition [2] 8.18% | viability increase [3] -0.95% | viability [4] 100% | viability [5] 98% | inhibition [6] 0.77% | RAM network inhibition [7] 2.81%

O=C1NCCCC1C(=O)NCCNC(=O)C(F)(F)F (configuration not stated)
inactive: growth inhibition [1] -4.04% | growth inhibition [2] -0.705% | viability increase [3] -1.47% | viability [4] 101% | viability [5] 94.7% | inhibition [6] 0.3% | RAM network inhibition [7] 4.25%

CCN(CC)S(=O)(=O)c1ccc(Cl)c(C(=O)Nc2nnc(C)s2)c1
inactive: growth inhibition [1] -6.93% | growth inhibition [2] 1.45% | viability increase [3] 0.43% | viability [4] 93.1% | viability [5] 95.7% | inhibition [6] -0.08% | RAM network inhibition [7] 4.33%

CCCOC(=O)CC1C(=O)NCCN1Cc1ccccc1C (configuration not stated)
inactive: growth inhibition [1] -20.8% | growth inhibition [2] -0.97% | viability increase [3] -0.62% | viability [4] 98.8% | viability [5] 94.2% | inhibition [6] 1.71% | RAM network inhibition [7] 7.95%

CCOc1ccccc1Oc1c(C)oc2cc(OC(=O)N3CCOCC3)ccc2c1=O
inactive: growth inhibition [1] -12.9% | growth inhibition [2] -3.33% | viability increase [3] -0.28% | viability [4] 103% | viability [5] 103% | inhibition [6] 2.8% | RAM network inhibition [7] 4.64%

CCOC(=O)C1C(=O)N(C(=O)c2cncc(Br)c2)CC1c1ccccc1 (configuration not stated)
inactive: growth inhibition [1] -0.835% | growth inhibition [2] 8.88% | viability increase [3] -0.37% | viability [4] 101% | viability [5] 106% | inhibition [6] 0.985% | RAM network inhibition [7] 9.56%

O=C(O)CCC(=O)Nc1ccc(-c2nnc(-c3ccco3)o2)cc1
inactive: growth inhibition [1] -12.8% | growth inhibition [2] -4.63% | viability increase [3] -0.63% | viability [4] 102% | viability [5] 99.8% | inhibition [6] 1.61% | RAM network inhibition [7] 2.14%

O=C(NCc1cccs1)C1CCCN1S(=O)(=O)c1ccccc1F (configuration not stated)
inactive: growth inhibition [1] -2.45% | growth inhibition [2] -6.33% | viability increase [3] -0.97% | viability [4] 102% | viability [5] 90.7% | inhibition [6] 0.91% | RAM network inhibition [7] 2.5%

COc1cc(NC(=O)c2cc3c(C)nc4ccccc4c3o2)cc(OC)c1OC
inactive: growth inhibition [1] 7.32% | growth inhibition [2] 13.2% | viability increase [3] -5.18% | viability [4] 86.2% | viability [5] 86.7% | inhibition [6] 0.93% | RAM network inhibition [7] 0.97%

CNS(=O)(=O)c1ccc(Oc2ccc(S(=O)(=O)NC)cc2)cc1
inactive: growth inhibition [1] 2.02% | growth inhibition [2] 2.91% | viability increase [3] -0.17% | viability [4] 86.7% | viability [5] 83.9% | inhibition [6] 2% | RAM network inhibition [7] 3.27%

COC(=O)NCc1ccc(Cl)c(Cl)c1
inactive: growth inhibition [1] 0.76% | growth inhibition [2] -7.57% | viability increase [3] -1.07% | viability [4] 85.4% | viability [5] 88.6% | inhibition [6] 0.09% | RAM network inhibition [7] 4.44%

CC(=O)C1=C(C)NC(SCC(=O)c2ccc(C)cc2)=C(C#N)C1c1ccco1 (configuration not stated)
inactive: growth inhibition [1] -5.27% | growth inhibition [2] 32.5% | viability increase [3] -6.5% | viability [4] 49.2% | viability [5] 52.7% | inhibition [6] 4.71% | RAM network inhibition [7] 2.93%

CCOC(=O)C1CCCN(C(=O)Cn2nc(Cc3cccnc3)c3ccccc3c2=O)C1 (configuration not stated)
inactive: growth inhibition [1] 3.18% | growth inhibition [2] -7.92% | viability increase [3] 1.09% | viability [4] 99.5% | viability [5] 102% | inhibition [6] 2.21% | RAM network inhibition [7] 2.19%

CCCn1cc(SCC(=O)Nc2nnc(C)s2)c2ccccc21
inactive: growth inhibition [1] 3.3% | growth inhibition [2] 0.865% | viability increase [3] -2.55% | viability [4] 91% | viability [5] 96.2% | inhibition [6] 1.1% | RAM network inhibition [7] 3.75%

COc1ccc(C2C(C(=O)N3CCN(c4ccccc4)CC3)c3ccccc3C(=O)N2C)cc1OC (configuration not stated)
inactive: growth inhibition [1] -8.36% | growth inhibition [2] -14.2% | viability increase [3] -1.19% | viability [4] 97.1% | viability [5] 99.3% | inhibition [6] 1.28% | RAM network inhibition [7] 0.53%

Cc1occc1C(=O)NCc1cccs1
inactive: growth inhibition [1] -6.07% | growth inhibition [2] -2.95% | viability increase [3] -1.27% | viability [4] 91% | viability [5] 95.9% | inhibition [6] 0.455% | RAM network inhibition [7] -0.16%

O=C(O)CC(NC(=O)OCc1ccccc1)c1ccccc1 (configuration not stated)
inactive: growth inhibition [1] 2.56% | growth inhibition [2] -5.79% | viability increase [3] -1.78% | viability [4] 91.7% | viability [5] 96.5% | inhibition [6] 1.17% | RAM network inhibition [7] -0.33%

CCOC(=O)/C(C#N)=C1/C=Nc2ccccc2N1
inactive: growth inhibition [1] -4.26% | growth inhibition [2] -1.09% | viability increase [3] -1.54% | viability [4] 103% | viability [5] 89.8% | inhibition [6] -0.42% | RAM network inhibition [7] 0.25%

CC1(C)CC(=O)C=C(NCc2cccnc2)C1
inactive: growth inhibition [1] -4.83% | growth inhibition [2] -11.8% | viability increase [3] -1.4% | viability [4] 92.2% | viability [5] 94.9% | inhibition [6] -0.505% | RAM network inhibition [7] 1.01%

CCCCNC(=O)c1cc2c(-c3ccc(Cl)cc3)nn(C)c2s1
inactive: growth inhibition [1] 3.71% | growth inhibition [2] 6.75% | viability increase [3] -5.53% | viability [4] 89.9% | viability [5] 88.7% | inhibition [6] 3.1% | RAM network inhibition [7] 4.05%

COc1cccc(NC(=O)Cn2cc3c(n2)CCCCC3)c1
inactive: growth inhibition [1] -10% | growth inhibition [2] -7.44% | viability increase [3] 0.07% | viability [4] 98.2% | viability [5] 92% | inhibition [6] 1.66% | RAM network inhibition [7] 6.31%

Cc1ccc(OC(=O)CCC(=O)N2CCc3ccccc32)cc1
inactive: growth inhibition [1] -5.4% | growth inhibition [2] -2.35% | viability increase [3] -3.7% | viability [4] 89.6% | viability [5] 97.9% | inhibition [6] 2.2% | RAM network inhibition [7] 0.82%

COc1cc(OC)c(Cl)cc1N
inactive: growth inhibition [1] -8.61% | growth inhibition [2] -16.7% | viability increase [3] -2.54% | viability [4] 98% | viability [5] 95.7% | inhibition [6] 1.47% | RAM network inhibition [7] 2.8%

COc1ccccc1NC(=O)c1ccc(S(=O)(=O)N2CCCC2)cc1
inactive: growth inhibition [1] -5.88% | growth inhibition [2] -5.9% | viability increase [3] 0.68% | viability [4] 114% | viability [5] 94.9% | inhibition [6] 2.33% | RAM network inhibition [7] 2.32%

N#Cc1c(-c2ccco2)c2c([nH]c1=S)CCCC2
inactive: growth inhibition [1] 6.88% | growth inhibition [2] -0.73% | viability increase [3] -3.4% | viability [4] 105% | viability [5] 93.8% | inhibition [6] 1.57% | RAM network inhibition [7] 1.82%

CC(=O)c1sc(NC(=O)c2ccccc2F)nc1C
inactive: growth inhibition [1] -10.4% | growth inhibition [2] -3.2% | viability increase [3] -0.32% | viability [4] 79% | viability [5] 75.2% | inhibition [6] 0.31% | RAM network inhibition [7] 0.74%

O=C(Nc1ccc(-c2nc3cccnc3s2)cc1)c1ccco1
inactive: growth inhibition [1] -4.68% | growth inhibition [2] 9.91% | viability increase [3] -3.43% | viability [4] 90% | viability [5] 80.4% | inhibition [6] 1.75% | RAM network inhibition [7] -1.95%

CCCNS(=O)(=O)c1cccc2cccnc12
inactive: growth inhibition [1] -6.87% | growth inhibition [2] 6.17% | viability increase [3] -1.58% | viability [4] 101% | viability [5] 96.5% | inhibition [6] 1.89% | RAM network inhibition [7] 0.72%

Cc1noc(C)c1S(=O)(=O)N(CC(=O)N1CCCC1)c1ccc(C(C)C)cc1
inactive: growth inhibition [1] -1.45% | growth inhibition [2] -1.11% | viability increase [3] -5.13% | viability [4] 83.6% | viability [5] 83% | inhibition [6] 0.4% | RAM network inhibition [7] 4.43%

COc1ccc(N(CC(=O)NC2CCCCCCC2)S(=O)(=O)c2c(C)nn(C)c2C)cc1
inactive: growth inhibition [1] -20.7% | growth inhibition [2] -13.6% | viability increase [3] -2.87% | viability [4] 89.2% | viability [5] 87.5% | inhibition [6] 1.31% | RAM network inhibition [7] 0.05%

Cc1cc(N2CCOCC2)c2c(N)c(Br)cc(C)c2n1
inactive: growth inhibition [1] -14% | growth inhibition [2] -15.8% | viability increase [3] -5.84% | viability [4] 80.1% | viability [5] 76.4% | inhibition [6] 1.16% | RAM network inhibition [7] 3.17%

COc1cc(-c2nc(-c3cccc(C)c3)no2)cc(OC)c1OC
inactive: growth inhibition [1] -5.34% | growth inhibition [2] -14.7% | viability increase [3] 0.46% | viability [4] 81.3% | viability [5] 81% | inhibition [6] 2.26% | RAM network inhibition [7] 9.46%

Cc1ccccc1-c1nnc(-c2ccc(Cl)cc2)o1
inactive: growth inhibition [1] -18.7% | growth inhibition [2] -20.9% | viability increase [3] -6.28% | viability [4] 77.9% | viability [5] 64.8% | inhibition [6] 4.19% | RAM network inhibition [7] 6.89%

Cc1cc(C)nc(NS(=O)(=O)c2ccc(Br)s2)c1
inactive: growth inhibition [1] -1.63% | growth inhibition [2] -7.46% | viability increase [3] -0.89% | viability [4] 95.9% | viability [5] 93.5% | inhibition [6] 0.28% | RAM network inhibition [7] 9.36%

CCc1nnc(NC(=O)CSc2nnc(Cc3cccn3C)n2CCOC)s1
inactive: growth inhibition [1] -4.61% | growth inhibition [2] 32.5% | viability increase [3] -0.66% | viability [4] 96.8% | viability [5] 98.3% | inhibition [6] 0.98% | RAM network inhibition [7] 2.84%

CS(=O)(=O)c1ccc(N)cc1
inactive: growth inhibition [1] -13.1% | growth inhibition [2] -8.62% | viability increase [3] -2.37% | viability [4] 103% | viability [5] 88.9% | inhibition [6] 2.72% | RAM network inhibition [7] 1.16%
